Marks after values point to notes of the source that are not given here.
Tests used:
[1] = MPKF phase I two-period crossover food effect pharmacokinetic study; type: in vivo, human; details: for AUC0–inf LSM geometric mean ratio (90% CI) / C max LSM geometric mean ratio (90% CI): fed (test) vs fasted (reference); for AUC(0-inf) / Cmax: human, 120 mg; for AUC(0-inf): AUC0–inf; for Cmax: C max
[2] = PopPK model of MDMA and MDA; type: in vivo, human
Procedure, shortened: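 Single-dose plasma data came from 65 healthy volunteers: 16 from the fasted food-effect study and 49 from a randomized, double-blind, placebo-controlled crossover study. The dataset held 2012 MDMA and 1871 MDA samples, excluding BLQ values, samples with missing time and pre-dose concentrations. Modelling used nonlinear mixed effects with first-order conditional estimation with interaction. One- and two-compartment models were tested, with first-order or sequential zero-/first-order absorption.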

[3] = HVs, single oral dose of 100 mg MDMA HCl, absence of paroxetine; cited from earlier work
[4] = cited from earlier work
[5] = plasma, oral, Median [Min, Max], 120 mg MDMA HCl, Fasted
[6] = plasma, oral, Median [Min, Max], 120 mg MDMA HCl, Fed
[7] = plasma, po, Geo. Mean (Geo. CV%), single oral 120 mg MDMA HCl, Fasted, N = 15
[8] = plasma, po, Geo. Mean (Geo. CV%), single oral 120 mg MDMA HCl, Fed (high-fat/high-calorie meal), N = 14
[9] = MPKF fasted vs NIDA light breakfast
[10] = MPKF fed vs NIDA light breakfast

With `CC(N)Cc1ccc2c(c1)OCO2` (stereo not drawn) [MDA, 3,4‐methylenedioxyamphetamine] the “AUC0–inf LSM geometric mean ratio (90% CI)” value [1] was 0.99 (0.93–1.06), the “C max LSM geometric mean ratio (90% CI)” value [1] was 0.96 (0.90–1.03) and the AUC(0-inf) [1, 5] was 358 ng·h/mL. The AUC(0-inf) [1, 6] was 343 ng·h/mL, the Cmax [1, 5] was 12.5 ng/mL and the AUC(0-inf) [1, 7] was 330 ng·h/mL. The AUC(0-inf) [1, 8] was 369 ng·h/mL, the “lower V4 (MDA peripheral volume of distribution) in female subjects” value ([2]; compared to male) was 18% and the “Body weight effect on CLM, Bootstrap median (95% CI)” value ([2]; covariate coefficient) was 0.585 (0.209, 0.879). The “Body weight effect on CLM, Estimate” value ([2]; covariate coefficient) was 0.580, the “Body weight effect on QM, Bootstrap median (95% CI)” value ([2]; covariate coefficient) was 1.02 (0.408, 1.63) and the “Body weight effect on QM, Estimate” value ([2]; covariate coefficient) was 1.00. For the same molecule, the “Sex effect on V4, Bootstrap median (95% CI)” value ([2]; female vs male) was −0.18 (−0.321, −0.0256), the “Sex effect on V4, Estimate” value ([2]; female vs male) was −0.181 and the Vd ([2]; human, plasma, oral) was 20.8 L. The clearance ([2]; human, plasma, oral) was 582 mL/min, the “IIV on CLM, Estimate” value ([2]; inter-individual variability) was 32.0 ^ b , ^ c %CV and the “IIV on QM, Estimate” value ([2]; inter-individual variability) was 46.8 ^ b , ^ d %CV. The “IIV on V4, Estimate” value ([2]; inter-individual variability) was 35.2 ^ c , ^ d %CV, the “CLM, Bootstrap median (95% CI)” value ([2]; n = 1000 bootstrap) was 36.1 (33.5, 38.8) L/h and the “QM, Bootstrap median (95% CI)” value ([2]; n = 1000 bootstrap) was 83.9 (68.8, 103) L/h. The “V3, Bootstrap median (95% CI)” value ([2]; n = 1000 bootstrap) was 20.8 (11.9, 28.4) L and the “V4, Bootstrap median (95% CI)” value ([2]; n = 1000 bootstrap) was 213 (181, 246) L.
For `CNC(C)Cc1ccc2c(c1)OCO2` (stereo not drawn) [MDMA, 3,4‐methylenedioxymethamphetamine], the “AUC0–inf LSM geometric mean ratio (90% CI)” value [1] was 0.99 (0.94–1.04), the “C max LSM geometric mean ratio (90% CI)” value [1] was 0.97 (0.92–1.01) and the “T max delay following administration with food” value ([1]; fed vs fasted) was 2 h. The AUC(0-inf) [1, 5] was 3730 ng·h/mL, the Cmax [1, 5] was 234 ng/mL and the Cmax [1, 6] was 230 ng/mL. The AUC(0-inf) [1, 7] was 3390 ng·h/mL, the AUC(0-inf) [1, 8] was 3320 ng·h/mL and the “T max, Median [Min, Max]” value ([1]; plasma, 120 mg MDMA HCl, Fasted) was 2.1 [2.0, 8.0] h. The “adverse events (AE) severity” value ([1]; single 120 mg MDMA HCl, healthy volunteers) was “mild in severity and resolved”, the “fmet (fraction of MDMA metabolized to MDA)” value ([2]; FIXED in the model) was 0.1 FIXED and the “faster absorption in fasted subjects” value ([2]; MPKF fasted compared to NIDA light breakfast) was 193%. For the same molecule, the “Fasted status effect on ka, Bootstrap median (95% CI)” value [2, 9] was 1.08 (0.277, 4.31), the “Fasted status effect on ka, Estimate” value [2, 9] was 1.93 and the “Fed status effect on ka, Bootstrap median (95% CI)” value [2, 10] was −0.496 (−0.645, −0.239). The “Fed status effect on ka, Estimate” value [2, 10] was −0.484, the “Study effect on V2/F, Bootstrap median (95% CI)” value ([2]; MPKF vs NIDA) was −0.267 (−0.342, −0.19) and the “Study effect on V2/F, Estimate” value ([2]; MPKF vs NIDA) was −0.263. For the same molecule, the “lower MDMA CL/F for MPKF subjects” value ([2]; compared to NIDA) was 36%, the “lower MDMA V2/F for MPKF subjects” value ([2]; compared to NIDA) was 26% and the “Body weight effect on V2/F, Bootstrap median (95% CI)” value ([2]; covariate coefficient) was 0.884 (0.6, 1.11). For the same molecule, the “Body weight effect on V2/F, Estimate” value ([2]; covariate coefficient) was 0.885, the “ALAG1 (absorption lag time), Estimate” value ([2]; final MDMA PopPK model) was 0.322 h and the “CL/F, Estimate” value ([2]; final MDMA PopPK model) was 41.5 L/h. The “D1 (duration of zero order input), Estimate” value ([2]; final MDMA PopPK model) was 0.304 h, the “V2/F, Estimate” value ([2]; final MDMA PopPK model) was 462 L and the “ka, Estimate” value ([2]; final MDMA PopPK model) was 1.17 h⁻¹. For the same molecule, the “IIV on CL/F, Estimate” value ([2]; inter-individual variability) was 30.5 ^a %CV, the “IIV on D1, Estimate” value ([2]; inter-individual variability) was 153 %CV and the “IIV on KA, Estimate” value ([2]; inter-individual variability) was 60.2 %CV. The “IIV on V2/F, Estimate” value ([2]; inter-individual variability) was 19.9 ^a %CV, the “ALAG1, Bootstrap median (95% CI)” value ([2]; n = 1000 bootstrap) was 0.323 (0.273, 0.358) h and the “CL/F, Bootstrap median (95% CI)” value ([2]; n = 1000 bootstrap) was 41.8 (37.7, 45.8) L/h. For the same molecule, the “D1, Bootstrap median (95% CI)” value ([2]; n = 1000 bootstrap) was 0.271 (0.141, 0.485) h, the “V2/F, Bootstrap median (95% CI)” value ([2]; n = 1000 bootstrap) was 461 (429, 496) L and the “ka, Bootstrap median (95% CI)” value ([2]; n = 1000 bootstrap) was 1.17 (0.969, 1.43) 1/h. The “CL/F (apparent oral clearance)” value [3] was 36.3 L/h, the “CLR (renal clearance)” value [3] was 9.40 L/h and the “effective dose (as low as)” value [4] was no less than 75 mg HCl. For the same molecule, the “tolerated dose (as high as)” value ([4]; split dose) was no more than 225 mg HCl.

Reference: paper PMC11812931 (CPT: Pharmacometrics & Systems Pharmacology, 2024)
